Active and inactive are the calls of the source. No cut-off for these calls is given here.
How the values were obtained:
MCF7 = assay: Antiproliferative activity against human MCF7 cells with silenced HER2 assessed as cell growth inhibition incubated for 72 hrs by cell titer glo assay; format: functional, cell-based; conditions: MCF7, 72 h
Outline: (§1)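 Cells seeded at 1×10^4 per well, left overnight at 37 °C/5% CO2, then exposed to a concentration series of peptide (up to 200, down to 0.01 μM) for 72 h. 1% SDS and 1% DMSO served as controls. Cells were PBS-washed, CellTiter-Glo added and luminescence read. IC50 taken from three independent experiments per cell line.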

A549 [1] = assay: Antiproliferative activity against human A549 cells overexpressing HER2 assessed as cell growth inhibition incubated for 72 hrs by cell titer glo assay; format: functional, cell-based; conditions: A549, 72 h; outline: as §1
MCF-10A = assay: Cytotoxicity against human MCF-10A cells assessed as cell growth inhibition incubated for 72 hrs by cell titer glo assay; format: cell-based; outline: as §1
[2] = biological target: Receptor tyrosine-protein kinase erbB-2 (Homo sapiens) (UniProt P04626); assay: Binding affinity to HER2 ECD (unknown origin) by SPR analysis
[3] = biological target: Receptor tyrosine-protein kinase erbB-2 (Homo sapiens) (UniProt P04626); assay: Binding affinity to HER2 (unknown origin) assessed as reduction in heterodimerization of HER2/EGFR by competitive based SPR analysis
Outline: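 Competitive SPR: EGFR with EGF immobilized on a CM5 chip. HER2 protein fixed at 200 nM was preincubated 15 min in HEPES buffer with varying peptide, then injected. Read-out was the drop in response units. Surface regenerated with glycine pH 2.2 between injections.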

[4] = biological target: Epidermal growth factor receptor and ErbB2 (HER1 and HER2) (Homo sapiens) (UniProt P04626+P00533); assay: Inhibition of HER2/EGFR dimerization in human A549 cells incubated for 48 hrs by proximity ligation assay; format: cell-based; conditions: dose 0.5-1 µM
Outline: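 A549 or Calu-3 cells (~1×10^4/well) on chamber slides, treated 48 h with 0.5 or 1 μM peptide. Controls: no compound, and one primary antibody omitted. Cells fixed in cold methanol, primary antibodies (EGFR, HER2, HER3) applied overnight at 4 °C, then PLA probes. Red fluorescence imaged at 40x and quantified over 3–6 fields.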

[5] = biological target: Receptor tyrosine-protein kinase erbB-2 (Homo sapiens) (UniProt P04626); assay: Inhibition of HER2 ECD in human A549 cells assessed as reduction in HER2 intracellular kinase domain phosphorylation at 1 uM incubated for 40 hrs by Western blot analysis; format: cell-based
[6] = biological target: Receptor tyrosine-protein kinase erbB-2 (Homo sapiens) (UniProt P04626); assay: Inhibition of HER2 ECD in human A549 cells assessed as reduction in Akt phosphorylation at 1 uM incubated for 40 hrs by Western blot analysis; format: cell-based
[7] = Thermal stability of compound at 15 uM incubated at 25 to 75 degC by Circular dichroism spectrometry; format: physicochemical
Outline: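 Peptide at 15 μM in acetonitrile. Ellipticity recorded from 25 to 75 °C in 5 °C steps.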

[8] = Thermal stability of compound at 15 uM incubated at 25 to 75 degC by MALDI-TOF analysis; format: physicochemical
Outline: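 Peptide at 15 μM in acetonitrile heated from 25 to 75 °C. Mass checked at 25, 50 and 70 °C and at the end of the run.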

[9] = Thermal stability of compound at 15 uM incubated at 25 to 75 degC in presence of DTT by circular dichroism spectrometry; format: physicochemical
[10] = Toxicity in Foxn1nu/Foxn1+ mouse xenografted with human Calu-3 cells assessed as clinical observation at 8 mg/kg, IT(Intratumoral) administered thrice a week for 28 days and measured on day 28; format: organism-based; conditions: in vivo, other, 672 h, time 28 day
Mus musculus [11] = assay: In vivo inhibition of HER2/EGFR dimerization in human Calu-3 cells xenografted in Foxn1nu/Foxn1+ mouse at 8 mg/kg, IT(Intratumoral) administered thrice a week for 28 days and measured on day 28 by proximity ligation assay; format: functional, organism-based; conditions: time 28.0 day
Outline: (§2)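 Tumors taken from the Calu-3 intratumoral study (8 mg/kg three times weekly, 28 days). Two tumors frozen at −80 °C, homogenized and immunoblotted for p-HER2. Others fixed, paraffin-embedded and sectioned at 5 μm. Sections underwent citrate pH 6.0 antigen retrieval, H2O2 block and BSA/NGS/Triton block, EGFR/HER2 primaries overnight at 4 °C, then PLA probes; imaged at 10X/40X.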

Mus musculus [12] = assay: In vivo inhibition of HER2 in human Calu-3 cells xenografted in Foxn1nu/Foxn1+ mouse assessed as reduction in HER2 phosphorylation at 8 mg/kg, IT(Intratumoral) administered thrice a week for 28 days and measured on day 28 by Western blot analysis; format: functional, organism-based; conditions: time 28.0 day; outline: as §2
A549 [13] = assay: Antitumor activity in Red-Fluc transfected human A549 cells harbouring KRAS mutant/wild type EGFR xenografted in Foxn1nu/Foxn1+ mouse assessed as reduction in tumor growth by measuring relative luminescence intensity at 6 mg/kg, iv treated twice a week measured after 2 weeks relative to vehicle; format: functional, organism-based
Mus musculus [14] = assay: In vivo inhibition of HER2/HER3 dimerization in human A549 cells harbouring KRAS mutant/wild type EGFR xenografted in Foxn1nu/Foxn1+ mouse by measuring reduction in red fluorescence at 6 mg/kg, iv administered twice a week for 5 weeks by proximity ligation assay; format: functional, organism-based
Outline: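 Lung tumor sections from the A549-Red-FLuc i.v. metastasis mice (6 mg/kg i.v. twice weekly; sacrificed day 35). FFPE sections had citrate pH 6.0 antigen retrieval at 100 °C, peroxidase and serum blocking, primaries overnight at 4 °C, and PLA probes for EGFR:HER2 and HER2:HER3. Red fluorescence imaged at 40×.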

[15] = Toxicity in BALB/c mouse assessed as Ki-67 expression in CD4+ at 6 mg/kg, iv administered on day 0 and 10 and spleenocytes collected on day 13 and incubated for 48 hrs by flow cytometry analysis; format: organism-based; conditions: in vivo, 360 h, time 15 day
Outline: (§3)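 Female BALB/c mice given 6 mg/kg peptide in PBS i.v. (or PBS) on days 0 and 10, 12 mice in total. Splenocytes harvested day 13, RBC-lysed, and ≥2×10^6 cultured 48 h in RPMI/10% FBS with control media or peptide. Cells then stained for viability, CD3/CD4/CD8a and intracellular Ki67, and analyzed by flow cytometry.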

[16] = Toxicity in BALB/c mouse assessed as Ki-67 expression in CD4+CD8+ at 6 mg/kg, iv administered on day 0 and 10 and spleenocytes collected on day 13 and incubated for 48 hrs by flow cytometry analysis; format: organism-based; conditions: in vivo, 360 h, time 15 day; outline: as §3
NCI-H1975 [17] = assay: Synergistic antiproliferative activity against human NCI-H1975 cells assessed as combination index after 72 hrs in presence of erlotinib by cell titer glo assay; format: functional
NCI-H1975 [18] = assay: Synergistic antiproliferative activity against human NCI-H1975 cells assessed as combination index after 72 hrs in presence of lapatinib by cell titer glo assay; format: functional
[19] = Toxicity in Foxn1nu/Foxn1+ mouse xenografted with human A549 cells harbouring KRAS mutant/wild type EGFR assessed as enlarged cells in lung at 6 mg/kg, iv administered twice a week for 5 weeks; conditions: in vivo, 840 h
[20] = Toxicity in Foxn1nu/Foxn1+ mouse xenografted with human A549 cells harbouring KRAS mutant/wild type EGFR assessed as hyper-chromatic nuclei in lung at 6 mg/kg, iv administered twice a week for 5 weeks; conditions: in vivo, 840 h

Receptor tyrosine-protein kinase erbB-2 (Homo sapiens), sequence (P04626 whole entry, the tested form may be a part): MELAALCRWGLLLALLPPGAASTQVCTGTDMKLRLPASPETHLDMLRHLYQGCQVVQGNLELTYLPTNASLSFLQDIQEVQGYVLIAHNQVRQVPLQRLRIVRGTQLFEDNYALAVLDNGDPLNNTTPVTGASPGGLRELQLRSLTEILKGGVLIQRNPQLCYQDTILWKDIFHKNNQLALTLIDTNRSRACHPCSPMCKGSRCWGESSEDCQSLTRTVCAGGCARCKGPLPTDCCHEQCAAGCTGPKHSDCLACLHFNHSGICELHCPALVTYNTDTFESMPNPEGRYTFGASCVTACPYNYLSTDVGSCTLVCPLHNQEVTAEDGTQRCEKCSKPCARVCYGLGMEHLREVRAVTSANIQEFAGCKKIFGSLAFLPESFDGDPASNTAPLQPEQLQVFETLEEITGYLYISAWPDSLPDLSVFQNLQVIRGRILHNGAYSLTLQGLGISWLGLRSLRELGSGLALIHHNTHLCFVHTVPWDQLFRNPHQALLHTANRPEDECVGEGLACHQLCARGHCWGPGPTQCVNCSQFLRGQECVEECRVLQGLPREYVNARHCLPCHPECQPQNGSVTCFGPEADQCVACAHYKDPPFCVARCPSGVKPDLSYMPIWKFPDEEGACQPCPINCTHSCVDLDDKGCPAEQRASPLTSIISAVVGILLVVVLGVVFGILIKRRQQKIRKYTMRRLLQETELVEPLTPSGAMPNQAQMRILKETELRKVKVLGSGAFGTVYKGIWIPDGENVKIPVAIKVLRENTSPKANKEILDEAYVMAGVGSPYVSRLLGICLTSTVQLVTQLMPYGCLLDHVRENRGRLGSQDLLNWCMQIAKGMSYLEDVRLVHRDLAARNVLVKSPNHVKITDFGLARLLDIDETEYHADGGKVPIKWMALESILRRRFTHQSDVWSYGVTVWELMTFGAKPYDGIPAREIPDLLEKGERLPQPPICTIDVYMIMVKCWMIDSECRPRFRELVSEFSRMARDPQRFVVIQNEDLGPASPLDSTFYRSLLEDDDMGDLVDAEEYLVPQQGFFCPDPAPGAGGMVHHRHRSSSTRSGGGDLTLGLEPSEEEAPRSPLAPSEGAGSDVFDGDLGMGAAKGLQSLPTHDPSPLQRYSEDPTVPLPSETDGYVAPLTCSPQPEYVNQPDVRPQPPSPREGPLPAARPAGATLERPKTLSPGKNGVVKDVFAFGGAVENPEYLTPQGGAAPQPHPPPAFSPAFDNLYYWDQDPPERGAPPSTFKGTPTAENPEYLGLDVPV

IC50 (MCF7): > 20 µM
IC50 (A549 [1]): 0.369 µM
Activity [2]: Dose-Dependent Effect
Activity [3]: Active
inhibition [4]: Dose-Dependent Effect
inhibition [5]: Active
inhibition [6]: Active
Stabilty [7]: Stable
Stabilty [8]: Stable
Stabilty [9]: Stable
Structure (SMILES): CC[C@H](C)[C@H]1C(=O)NC(=O)[C@H](CCCNC(=N)N)NC(=O)C[C@@H](c2cccc3ccccc23)NC(=O)N[C@H]2CSSC[C@H](NC(=O)C[C@@H](c3cccc4ccccc34)NC(=O)[C@H](CCCNC(=N)N)NC(=O)[C@@H]3CCCN3C(=O)[C@@H]3CCCN13)C(=O)N[C@@H](Cc1ccccc1)C(=O)N1CCC[C@H]1C(=O)N[C@@H](CC(=O)O)C(=O)NC(=O)[C@H](CC(=O)O)NC(=O)[C@H](Cc1ccccc1)NC2=O
IC50 (MCF-10A): > 40 µM
Activity [10]: Non-Toxic
inhibition (Mus musculus [11]): Active
inhibition (Mus musculus [12]): Active
Activity (A549 [13]): Active
inhibition (Mus musculus [14]): Active
Activity [15]: Non-Toxic
Activity [16]: Non-Toxic
CI (NCI-H1975 [17]): 0.76
CI (NCI-H1975 [18]): 0.83
Activity [19]: Non-Toxic
Activity [20]: Non-Toxic

From ChEMBL document CHEMBL4813972, “A grafted peptidomimetic for EGFR heterodimerization inhibition: Implications in NSCLC models” (Eur J Med Chem, 2021)
